From PubChem
An excerpt weighted towards active compounds, which were near 3.2% of everything screened.
CHO parental Ca – counter-screen for OX1R antagonists: effect in parental CHO cells; 0.63% of 330,000 active; inhibition, % at 5.6 µM; parental CHO-K1, ATP-induced calcium, Fluo-8 fluorescence;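 active means inhibition above that plate's mean sample inhibition plus 3 SD, cut at about 26% in these data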;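 further: 0% = ATP-challenged DMSO wells and 100% = DMSO wells without ATP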
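Assay system – parental CHO cells · Reagent – ATP stimulus · Detection – intracellular calcium via Fluo-8 no-wash fluorescent dye · Evaluation – percent inhibition of ATP-evoked calcium rise, normalized to controls · Controls – ATP wells versus no-ATP DMSO wells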
TRPML3 ag – activates the human TRPML3 channel. HEK293 TRPML3-YFP, Fluo-8 calcium fluorescence; 100% = the carbachol control signal. AID 1448. activation, % at 3 µM. Q8TDD5. 0.29% of 220,000 active;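 active means activation above its plate's cutoff, the mean activation of the plate's test wells plus 3 SD, cut at about 12% in these data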;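 further: 0% = DMSO only wells and 100% = carbachol wells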
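Test system – HEK293 line with stable expression of human TRPML3-YFP channel · Control set – carbachol 87 µM final as high control (100%), DMSO as low control (0%) · Signal – Fluo-8 calcium dye fluorescence, ex 470-495, em 515-575 nm · Incubation – 1-h 37 °C dye load, 5-s basal, 120-s post-compound reads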
OX1R antag-1 – blocks the human orexin 1 receptor; O43613; CHO/OX1R cells, Fluo-8 calcium fluorescence, orexin A; inhibition, % at 5 µM; 0.43% of 330,000 active;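 active means inhibition above its plate's threshold, mean inhibition of all tested compounds on the plate plus 3 SD, cut at about 37% in these data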;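 further: 0% = orexin A challenge wells and 100% = SB-334867-A antagonist wells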
OX1R antag-2 – antagonists of human orexin 1 receptor (OX1R) | OX1R-expressing cells, FRET antagonist read-out | 1.8% of 330,000 active | O43613 | inhibition, % at 6.6 µM | AID 485270; in the data active means inhibition mostly above about 38%, no sharp cut-off; inactive means mostly below about 40%;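 further: 0% = agonist challenge alone and 100% = reference antagonist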
TRPN1 ag – activates the zebrafish TRPN1 channel. HEK293 zebrafish TRPN1-YFP, Fluo-8 calcium fluorescence; 100% = response to 87 µM carbachol. AID 1424. 0.18% of 220,000 active. activation, % at 3 µM;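 active means activation above its plate's cutoff, the mean activation of test wells on that plate plus 3 SD, cut at about 19% in these data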;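 further: 0% = DMSO alone and 100% = 87 µM carbachol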
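Material – zebrafish TRPN1-YFP in HEK293 cells · Doses – 3 µM single point · Schedule – dye 1 h 37 °C plus 30 min RT · Signal – Fluo-8 calcium fluorescence, excitation 470-495 nm, emission 515-575 nm · Read-out – % activation versus carbachol response · Control set – carbachol high, DMSO low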
GPR7 antagonist – human neuropeptides B/W receptor 1 antagonism. inhibition, % at 4.4 µM. 1.1% of 290,000 active. P48145. GPR7-expressing cells, fluorescence antagonist assay; in the data active means inhibition above about 16%, passing the limit was not always enough;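 further: cells stimulated with the agonist NPW; 0% = agonist with vehicle and 100% = vehicle without agonist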
Target sequence (P48145 whole entry, looked up): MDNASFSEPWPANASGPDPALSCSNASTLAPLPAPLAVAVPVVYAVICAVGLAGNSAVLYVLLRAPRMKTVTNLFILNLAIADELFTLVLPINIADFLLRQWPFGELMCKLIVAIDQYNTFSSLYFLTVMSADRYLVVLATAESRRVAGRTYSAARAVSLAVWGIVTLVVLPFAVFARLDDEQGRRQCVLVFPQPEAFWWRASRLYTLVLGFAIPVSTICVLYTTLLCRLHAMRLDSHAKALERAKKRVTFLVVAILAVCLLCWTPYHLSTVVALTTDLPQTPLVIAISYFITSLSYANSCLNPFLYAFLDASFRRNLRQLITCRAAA
* = called active by the depositor; . = no result shown.

SMILES	CHO parental Ca	TRPML3 ag	OX1R antag-1	OX1R antag-2	TRPN1 ag	GPR7 antagonist
CCOC(=O)c1cccc(NC(=O)CSc2nncn2-c2ccccn2)c1	-14.4	.	5.8	17.4	.	11.0
S=C(NCCCc1ccccc1)Nc1ccccc1Cl	17.6	1.8	9.0	33.0	145.0*	-3.4
COc1ccc(C(=O)C(CCC(CNC(C)(C)C)C(=O)c2ccc(OC)cc2)CNC(C)(C)C)cc1 (centres undefined)	7.8	-0.2	-1.7	7.3	1.4	79.3*
Cc1onc(-c2ccccc2)c1C(=O)NNC(=S)NC(=O)/C=C/c1cccs1	-1.5	0.2	-1.8	4.4	-0.4	-8.8
COc1ccc(OCC(=O)NC2CCCN(Cc3ccc(Cl)cc3)C2)cc1 (centres undefined)	-19.9	.	-19.3	1.6	.	-5.5
COc1ccccc1OCC(=O)N(Cc1nc(-c2ccccc2)no1)C(C)C	-7.7	.	9.7	25.1	.	0.2
CCC(=O)N(CCC(c1ccco1)c1ccccc1OC)Cc1cccs1 (centres undefined)	-6.5	-1.0	-28.8	18.1	-2.0	18.7*
O=C(C[C@H]1C/C=C\C[C@@H](Cc2ccc(F)cc2)C(=O)OC[C@@H]2CCCN2C1=O)NCCO	-5.1	.	-9.9	-0.6	.	.
Cc1ccccc1C(=O)c1cccn1CC(=O)NCCCc1ccccc1	-7.3	.	-6.0	20.2	.	-6.0
COc1ccc(/C=N/NC(=O)c2nn(-c3ccc(Cl)cc3)c(=O)c3c(N)scc23)cc1	-7.5	0.3	-14.2	51.8*	-0.3	-4.2
COc1ccc2c(c1)cc(C(=O)N[C@@H](CCSC)C(=O)N1CCC(C(=O)O)CC1)n2C	-3.5	.	4.4	-4.5	.	1.9
O=C1C2C3C=CC(C3)C2C(=O)N1c1ccccc1OS(=O)(=O)c1ccccc1 (centres undefined)	-15.8	0.3	5.3	71.1*	-2.3	-11.2
COc1cccc(OCC(=O)N(Cc2nc(-c3ccc(Cl)cc3)no2)C(C)C)c1	-15.6	1.4	-10.0	46.7*	0.5	-9.0
CCOc1ccc(/C=C2/SC(=O)NC2=S)cc1	11.8	14.2*	1.8	34.5	34.3*	3.0
Cc1cccc(N2CCN(S(=O)(=O)c3ccc4c(c3)CCC(=O)N4)CC2C)c1 (centres undefined)	39.9*	-0.1	-6.7	27.3	-1.4	-15.8
Cc1ccc(N(CC(=O)NCCc2ccc(F)cc2)S(=O)(=O)c2ccc(Cl)c([N+](=O)[O-])c2)c(C)c1	-1.6	0.5	5.2	18.2	0.2	47.5*
O=C(N/N=C/c1ccccn1)c1ccc(Cl)c(Cl)c1	23.8	.	20.2	36.8	.	-3.1
COc1cccc(N(CC(=O)NCCSCc2ccco2)S(=O)(=O)c2ccccc2)c1	-12.9	.	23.1	45.3*	.	4.4
COc1ccccc1N1C(=O)CC(Nc2ccc(N3CCOCC3)cc2)C1=O (centres undefined)	4.8	0.2	-18.3	71.1*	0.7	-12.1
CN(C)c1ccc(NC(=O)Nc2ccc3snnc3c2)cc1	20.6	6.4	29.5	54.5	19.0*	-1.5
COc1cc(C(=O)NCCCC2CCCC2)ccc1OC1CCN(C(C)=O)CC1	.	.	.	.	.	-7.2
CCc1nnc(NC(=O)CSCc2cc(=O)n3ccsc3n2)s1	-5.4	.	6.6	8.9	.	-7.5
Cc1cccc(C)c1OCC(=O)Nc1ccc2c(c1)OCCO2	-14.7	.	-24.2	30.9	.	-2.7
CC(CC(=O)N1CCN(S(=O)(=O)c2ccc(Cl)cc2)CC1)n1cncn1 (centres undefined)	-3.8	.	-25.5	0.9	.	-8.8
c1csc(-c2nc(NCCCN3CCOCC3)c3ccccc3n2)c1	-9.1	.	-24.4	8.6	.	-4.3
SMILES	CHO parental Ca	TRPML3 ag	OX1R antag-1	OX1R antag-2	TRPN1 ag	GPR7 antagonist
COCCCn1c(=N)c(C(=O)NC2CCCCC2)cc2c(=O)n3ccccc3nc21	-9.1	0.5	-28.6	75.5*	0.6	17.4
CCN1CCN(c2ccc(S(=O)(=O)N3CCCCC3)cc2NC(=O)COc2ccccc2)CC1	-23.9	.	-23.7	10.6	.	.
Cc1ccccc1CN1CCN(Cc2cc(=O)c3ccccc3[nH]2)CC1CCO (centres undefined)	-8.5	.	-8.4	7.8	.	-8.0
COc1ccc(Br)cc1CN(C)CC(=O)NCCc1ccccc1	-16.9	-1.0	-31.1	11.5	-0.8	5.4
COC(=O)CCN(C(=O)c1ccc([N+](=O)[O-])cc1)c1ccccn1	-35.3	-0.2	-71.4	33.7	1.8	-1.6
Nc1cc(C(=O)OCC(=O)N2CCOCC2)ccc1Cl	3.9	.	3.7	15.6	.	-6.4
CCOC(=O)CC1C(=O)NCCN1c1nc2ccc(C)cn2c(=O)c1/C=C1\SC(=S)N(CC(C)C)C1=O (centres undefined)	27.1*	5.3	49.4*	16.8	31.8*	7.5
Cc1cccc(Nc2nc(-c3c(C)nc4ccccn34)cs2)c1	43.1*	-0.2	69.5*	32.3	0.6	23.2
COC(=O)c1cc(C(=O)OCC(=O)NNC(=O)c2cccs2)cc([N+](=O)[O-])c1	-8.7	.	-17.0	59.9*	.	.
CCCOC(=O)c1cccc(NC(=O)COc2ccc([N+](=O)[O-])cc2)c1	31.8*	-0.7	24.4	34.3	2.2	9.4
CC(C)N(Cc1nc(-c2ccccc2)no1)C(=O)CSc1ccccc1	-27.4	-1.0	9.8	39.3*	-0.5	-17.3
Cc1ccc(NC(=O)c2cnccn2)cc1S(=O)(=O)N1CCCCCC1	-23.4	.	-28.3	8.1	.	.
O=C1c2ccccc2-c2onc3ccc(NCc4ccco4)c1c23	36.8	2.3	62.3*	81.6*	1.6	-7.7
Cc1ccc(CNC(=O)c2cc3c(=O)n4ccccc4nc3n(CC3CCCO3)c2=N)cc1 (centres undefined)	-18.3	0.2	-48.7	66.5*	-0.5	1.4
Cc1nc2cc(-c3sccc3-n3cccc3)nn2c(C)c1C	-20.9	-0.4	-29.5	52.1*	-0.2	-15.4
CN(CCOC(=O)c1ccc2c(c1)OCCO2)Cc1ccccc1	-11.5	0.1	-24.9	0.6	-0.3	20.0*
O=C(Nc1nnc(-c2ccc3c(c2)CCCC3)o1)c1ccc(Cl)cc1Cl	-5.3	0.3	4.9	54.6*	0.7	-12.0
COc1ccc(-n2ccnc(SCC(=O)NC3CCCCC3)c2=O)cc1	-4.2	.	-10.1	20.9	.	4.5
COc1cc(C=NCC2OCCc3ccccc32)cc(OC)c1 (centres undefined)	-3.5	0.4	-22.2	6.3	-0.1	-8.2
Cc1ccc(NC(=O)COC(=O)CCc2c[nH]c3ccccc23)c(C)c1	-5.0	.	-2.5	2.9	.	.
Cc1c(C(=O)Nc2ccccn2)oc2ccccc12	-7.2	0.1	1.8	52.3*	-0.5	-0.8
Nc1ncnc2c1ncn2[C@@H]1O[C@H](CNCc2ccc(-n3cccn3)cc2)[C@@H](O)[C@H]1O	-3.5	.	3.9	4.4	.	.
Cc1ccc(Oc2ccc(Oc3ccc(C)cc3)nn2)cc1	27.2*	0.1	-10.1	11.7	0.3	-4.9
CS(=O)(=O)c1cccc(NC(=O)C2CCCN2S(=O)(=O)c2ccc(F)cc2)c1 (centres undefined)	-3.2	.	19.9	54.9*	.	7.4
